Data on 5 substances can be found in publication PMC4258470 (Journal of molecular biology, 2014).

Experiment [1] concerns TAZ2 domain of CBP with pRb-AB. In words: 1H-15N HSQC NMR of 15N-TAZ2 with E7. The class given is binding, mouse. The conditions noted are these: 15N-TAZ2:E7:pRb-AB 1:0.25:1; NMR buffer pH 6.8.
Experiment [2] deals with T1, TAZ2 domain of CBP (residues 1764–1855) (Mus musculus, UniProt P45481).
T1 sequence (P45481 1764-1855): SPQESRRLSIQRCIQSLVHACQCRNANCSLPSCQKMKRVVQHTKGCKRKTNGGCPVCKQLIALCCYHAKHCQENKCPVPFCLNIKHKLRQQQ
Description: Fluorescence anisotropy, competition with ppE7. Conditions: phosphorylated vs non-phosphorylated (Table 1). Type of experiment: binding.

In experiment [3] the target is T1, TAZ2 domain of CBP (residues 1764–1855). Description: 1H-15N HSQC NMR titration of 15N-TAZ2. Type of experiment: binding. Conditions: TAZ2 vs TAZ1 of CBP; fluorescence and NMR.
The test system of another experiment is pRb in BJ cells. In words: pRb level by Western blot, BJ cells. The class given is cell-based, human. The conditions noted are these: retroviral transduction, vs control vector (BP); lysates and IP. A digest of the protocol:
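Human BJ fibroblasts (DMEM, 10% calf serum) retrovirally transduced with LXSN control vector or E7 and G418-selected (600 μg/ml). Sonicated in NETN buffer with phosphatase, deacetylase and protease inhibitors. Both lysates and anti-pRb immunoprecipitates (0.8–1.0 mg extract) resolved on 7–8% SDS-PAGE and Western blotted with anti-pRb, ECL detection.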
A general note: In western blotting, separated proteins are transferred to a membrane and probed.

Experiment [4] concerns pRb acetylation in BJ cells. Description: In-cell pRb acetylation assay. Conditions: retroviral transduction, vs control vector (BP). The class given is cell-based, human. In a few lines:
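Human BJ foreskin fibroblasts (DMEM, 10% calf serum) stably transduced with LXSN control vector or E7 retrovirus and selected in 600 μg/ml G418. Lysed by sonication in NETN containing butyrate, TSA, phosphatase and protease inhibitors. Anti-pRb IP from 0.8–1.0 mg extract, SDS-PAGE, blots probed for acetyl-lysine and pRb, ECL. Background-corrected AcK/pRb band ratio normalised to vector, mean of two independent experiments.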

The target of another experiment is p300 TAZ1 domain. The conditions noted are these: read-out: affinity measured by sedimentation equilibrium for p300 TAZ1; 4°C; cited from earlier work.
The test system of experiment [5] is pRb acetylation in MEF cells. In words: In-cell pRb acetylation assay, MEF cells. Type of experiment: cell-based, mouse. Conditions: for pRb acetylation, MEF cells before Cre treatment: floxed CBP/p300 MEF, prior to Cre. In a few lines:
(§1)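 Primary mouse embryonic fibroblasts homozygous for floxed CBP and p300 alleles, grown in DMEM with 10% calf serum, stably transduced with LXSN-E7 retrovirus and selected in 600 μg/ml G418. Lysed in NETN with inhibitors. pRb immunoprecipitated from 0.8–1.0 mg extract, 7–8% SDS-PAGE, PVDF blots probed with anti-pRb or anti-acetyl-lysine, ECL.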

The test system of a further experiment is p130. Conditions: in vitro; cited from earlier work.
Experiment [6] has as its system p53 transcriptional activity. The conditions noted are these: in cells; cited from earlier work.
The test system of the next experiment is cellular transformation. Conditions: epithelial cells, E7 alone; cited from earlier work.
In a further experiment the test system is pRb in MEF cells. In words: pRb level by Western blot, MEF cells. Type of experiment: cell-based, mouse. The conditions noted are these: floxed CBP/p300 MEF, prior to Cre. In a few lines:
as §1

The subject of experiment [7] is N-terminal region of p300, encompassing the TAZ1 (or CH1) domain. The conditions noted are these: buffer containing 2.5 mM EDTA; cited from earlier work.
Experiment [8] has as its system HPV E2 transcriptional activity. Conditions: cited from earlier work.
The subject of the next experiment is TAZ2 domain of CBP. Description: In vitro GB1 pulldown, TAZ2. Type of experiment: binding, mouse. The conditions noted are these: H6GB1 alone as negative control; legend refers to TAZ1 and TAZ2.
For another experiment, the target named is pocket domain of pRb. Conditions: read-out: Kd for pRb; pRb pocket domain (pRb-AB); cited from earlier work.

With “16-E7(1-51): construct containing the disordered CR1 and CR2 domains, residues M1-H51, of HPV16 E7”, the “ternary complex (TAZ2:E7:pRb-AB) formation by NMR” value in [1] is on record as “unable to support ternary complex formation”. Moreover, the “enhancement of binding to TAZ2 by CKII phosphorylation of Ser31 and Ser32” value in experiment [2] is recorded as 3 -fold. For the same substance, the “tighter binding to TAZ2 than to TAZ1” value in experiment [3] is recorded as ~ 1000 -fold. Besides, the “pRb level, BJ cells” value in the experiment with pRb in BJ cells is “comparable to control cells”. Moreover, in [4], the “pRb acetylation, BJ cells” value is reported as “comparable to control cells”.

Turning to “E7(1-98): full length high-risk HPV16 E7 (residues 1-98), homodimer”, the Kd on p300 TAZ1 domain was 0.9 to 3.5 µM. The “E7-induced pRb acetylation, MEF cells lacking CBP/p300” value in experiment [5] (Cre-treated MEF cells, listed as full-length HPV16 E7) is reported as “acetylation levels were substantially decreased in CBP/p300^−/− cells”. The “pRb acetylation, MEF cells before Cre treatment” value was “increased levels of pRb acetylation” in [5] (listed as E7) and “Enhanced acetylation of pRb” in experiment [5] (listed as full-length HPV16 E7). Moreover, the “enhancement of p300-mediated acetylation of p130” value with p130 is recorded as “enhances p300-mediated acetylation of the retinoblastoma protein family member p130”. Moreover, the “inhibition of p53 transcriptional activity” value in experiment [6] is “inhibit p53 transcriptional activity in cells”. Moreover, the transformation and immortalization result in the experiment on cellular transformation was “sufficient to transform and immortalize epithelial cells, albeit with lower efficiency”. Also, the “pRb level, MEF cells before Cre treatment” value in the experiment with pRb in MEF cells is “significantly decreased levels of pRb”. Further, the “interaction with p300 regions in GST pulldown” value in [7] was “interacts most strongly with the N-terminal region of p300, encompassing the TAZ1 (or CH1) domain”. In addition, in the experiment with pRb in BJ cells, the “pRb level, BJ cells” value is listed as “decreased levels of pRb”. Also, the “pRb acetylation, BJ cells” value in experiment [4] (listed as E7) is recorded as “increased levels of acetylation”; in experiment [4] (listed as full-length E7) it was “enhanced”; in [4] (listed as full-length HPV16 E7), “Enhanced acetylation of pRb”. In addition, the “repression of HPV E2 transcriptional activity” value in experiment [8] is “represses HPV E2 transcriptional activity”.

Consider “STAT1(710-750): STAT1 residues 710-750, positive control (SEVHPSRLQTTDNLLPMSPEEFDEVSRIVGSVEFDSMMNTV)”, for which, in the experiment with TAZ2 domain of CBP, the “pulldown signal vs H6GB1 background” value was “bind significantly above the background signal”.

With “p53(13-61): p53 residues 13-61, positive control”, the “pulldown signal vs H6GB1 background” value in the experiment on TAZ2 domain of CBP is “bind significantly above the background signal”.

Take “pp16-E7(1-51): HPV16 E7(1-51) phosphorylated by casein kinase II (CKII) at serines 31 and 32”: at pocket domain of pRb, the Kd was 0.002 µM.
